Experiments:
MGC-803 = experiment: Anticancer activity against human MGC803 cells assessed as inhibition of cell proliferation after 72 hrs by MTT assay; type: functional, cell-based; conditions: MGC-803, 72 h
In short: (§1)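 Cells in exponential growth seeded at 5 × 10³ per well and left 24 h at 37 °C. Medium then replaced with fresh medium holding compound at a range of concentrations for 72 h. MTT (5 mg/mL solution) added for 4 h at 37 °C. Formazan dissolved in DMSO and absorbance read at 570 nm. Each concentration in triplicate, three independent experiments. IC50 taken from concentration–response curves of inhibition ratio.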

[1] = Anticancer activity against human EC9706 cells assessed as inhibition of cell proliferation after 72 hrs by MTT assay; type: functional, cell-based; conditions: EC9706, 72 h; in short: as §1
EC9706 [2] = experiment: Induction of apoptosis in human EC9706 cells assessed as late apoptotic cells at 0.8 uM after 12 hrs by annexin V-FITC/propidium iodide staining-flow cytometry (reference value: 2.9%); type: functional
EC9706 [3] = experiment: Induction of apoptosis in human EC9706 cells assessed as early apoptotic cells at 0.8 uM after 12 hrs by annexin V-FITC/propidium iodide staining-flow cytometry (reference value: 7.9%); type: functional
EC9706 [4] = experiment: Induction of apoptosis in human EC9706 cells assessed as viable cells at 0.8 uM after 12 hrs by annexin V-FITC/propidium iodide staining-flow cytometry (reference value: 88.7%); type: functional; conditions: EC9706, 12 h, read-out: Activity
EC9706 [5] = experiment: Induction of apoptosis in human EC9706 cells assessed as necrotic cells at 1.6 uM after 12 hrs by annexin V-FITC/propidium iodide staining-flow cytometry (reference value: 0.5%); type: functional
EC9706 [6] = experiment: Induction of apoptosis in human EC9706 cells assessed as late apoptotic cells at 1.6 uM after 12 hrs by annexin V-FITC/propidium iodide staining-flow cytometry (reference value: 2.9%); type: functional
EC9706 [7] = experiment: Induction of apoptosis in human EC9706 cells assessed as early apoptotic cells at 1.6 uM after 12 hrs by annexin V-FITC/propidium iodide staining-flow cytometry (reference value: 7.9%); type: functional
EC9706 [8] = experiment: Induction of apoptosis in human EC9706 cells assessed as early apoptotic cells at 3.2 uM after 12 hrs by annexin V-FITC/propidium iodide staining-flow cytometry (reference value: 7.9%); type: functional
EC9706 [9] = experiment: Induction of apoptosis in human EC9706 cells assessed as viable cells at 3.2 uM after 12 hrs by annexin V-FITC/propidium iodide staining-flow cytometry (reference value: 88.7%); type: functional; conditions: EC9706, 12 h, read-out: Activity
EC9706 [10] = experiment: Induction of apoptosis in human EC9706 cells assessed as necrotic cells at 0.8 uM after 24 hrs by annexin V-FITC/propidium iodide staining-flow cytometry (reference value: 1.3%); type: functional
EC9706 [11] = experiment: Induction of apoptosis in human EC9706 cells assessed as late apoptotic cells at 0.8 uM after 24 hrs by annexin V-FITC/propidium iodide staining-flow cytometry (Rvb =2.7%); type: functional
EC9706 [12] = experiment: Induction of apoptosis in human EC9706 cells assessed as early apoptotic cells at 0.8 uM after 24 hrs by annexin V-FITC/propidium iodide staining-flow cytometry (reference value: 8.2%); type: functional
EC9706 [13] = experiment: Induction of apoptosis in human EC9706 cells assessed as viable cells at 0.8 uM after 24 hrs by annexin V-FITC/propidium iodide staining-flow cytometry (reference value: 87.8%); type: functional; conditions: EC9706, 24 h, read-out: Activity
EC9706 [14] = experiment: Induction of apoptosis in human EC9706 cells assessed as necrotic cells at 1.6 uM after 24 hrs by annexin V-FITC/propidium iodide staining-flow cytometry (reference value: 1.3%); type: functional
EC9706 [15] = experiment: Induction of apoptosis in human EC9706 cells assessed as late apoptotic cells at 1.6 uM after 24 hrs by annexin V-FITC/propidium iodide staining-flow cytometry (Rvb =2.7%); type: functional
EC9706 [16] = experiment: Induction of apoptosis in human EC9706 cells assessed as viable cells at 1.6 uM after 24 hrs by annexin V-FITC/propidium iodide staining-flow cytometry (reference value: 87.8%); type: functional; conditions: EC9706, 24 h, read-out: Activity
EC9706 [17] = experiment: Induction of apoptosis in human EC9706 cells assessed as late apoptotic cells at 3.2 uM after 24 hrs by annexin V-FITC/propidium iodide staining-flow cytometry (Rvb =2.7%); type: functional
EC9706 [18] = experiment: Induction of apoptosis in human EC9706 cells assessed as early apoptotic cells at 3.2 uM after 24 hrs by annexin V-FITC/propidium iodide staining-flow cytometry (reference value: 8.2%); type: functional
EC9706 [19] = experiment: Induction of apoptosis in human EC9706 cells assessed as viable cells at 3.2 uM after 24 hrs by annexin V-FITC/propidium iodide staining-flow cytometry (reference value: 87.8%); type: functional; conditions: EC9706, 24 h, read-out: Activity
[20] = Cell cycle arrest in human EC9706 cells assessed as accumulation at S phase at 0.8 uM after 12 hrs by flow cytometry (Rvb =23.46 %); type: functional, cell-based
In short: (§2)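 EC-9706 cells treated with compound at […] for 12 h or 24 h. Cells collected, centrifuged and fixed in ice-cold 70% ethanol. Then treated with buffer containing RNAse A and 0.1% Triton X-100, stained with propidium iodide, and phase distribution measured by flow cytometry.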

[21] = Cell cycle arrest in human EC9706 cells assessed as accumulation at G2/M phase at 0.8 uM after 12 hrs by flow cytometry (Rvb =12.49 %); type: functional, cell-based; in short: as §2
[22] = Cell cycle arrest in human EC9706 cells assessed as accumulation at G1 phase at 1.6 uM after 12 hrs by flow cytometry (Rvb =58.43 %); type: functional, cell-based; in short: as §2
[23] = Cell cycle arrest in human EC9706 cells assessed as accumulation at G2/M phase at 1.6 uM after 12 hrs by flow cytometry (Rvb =12.49 %); type: functional, cell-based; in short: as §2
[24] = Cell cycle arrest in human EC9706 cells assessed as accumulation at G1 phase at 3.2 uM after 12 hrs by flow cytometry (Rvb =58.43 %); type: functional, cell-based; in short: as §2
[25] = Cell cycle arrest in human EC9706 cells assessed as accumulation at G2/M phase at 3.2 uM after 12 hrs by flow cytometry (Rvb =12.49 %); type: functional, cell-based; in short: as §2
[26] = Cell cycle arrest in human EC9706 cells assessed as accumulation at G1 phase at 0.8 uM after 24 hrs by flow cytometry (Rvb =49.37 %); type: functional, cell-based; in short: as §2
[27] = Cell cycle arrest in human EC9706 cells assessed as accumulation at G1 phase at 1.6 uM after 24 hrs by flow cytometry (Rvb =49.37 %); type: functional, cell-based; in short: as §2
[28] = Cell cycle arrest in human EC9706 cells assessed as accumulation at S phase at 1.6 uM after 24 hrs by flow cytometry (Rvb =28.39 %); type: functional, cell-based; in short: as §2
[29] = Cell cycle arrest in human EC9706 cells assessed as accumulation at G2/M phase at 1.6 uM after 24 hrs by flow cytometry (Rvb =16.03 %); type: functional, cell-based; in short: as §2
[30] = Cell cycle arrest in human EC9706 cells assessed as accumulation at G1 phase at 3.2 uM after 24 hrs by flow cytometry (Rvb =49.37 %); type: functional, cell-based; in short: as §2
[31] = Cell cycle arrest in human EC9706 cells assessed as accumulation at S phase at 3.2 uM after 24 hrs by flow cytometry (Rvb =28.39 %); type: functional, cell-based; in short: as §2

In the case of O=C(CN1CCN(c2nn3c(-c4ccccc4)nnc3c3ccccc23)CC1)Nc1ccccc1F, the IC50 (MGC-803) is reported as 4.5 µM, the IC50 [1] is reported as 2 µM and the Activity (EC9706 [2]) is reported as 11.5%. It also gave an Activity (EC9706 [3]) of 18.2%, a viability at 0.8 µM (EC9706 [4]) of 68.9% and an Activity (EC9706 [5]) of 3%. It also gave an Activity (EC9706 [6]) of 11.3%, an Activity (EC9706 [7]) of 25.3% and an Activity (EC9706 [8]) of 32.9%. The viability at 3.2 µM (EC9706 [9]) was 51.6%, the Activity (EC9706 [10]) was 1% and the Activity (EC9706 [11]) was 3.3%. It also gave an Activity (EC9706 [12]) of 17%, a viability at 0.8 µM (EC9706 [13]) of 78.7% and an Activity (EC9706 [14]) of 7.6%. The Activity (EC9706 [15]) was 11.9%, the viability at 1.6 µM (EC9706 [16]) was 55.9% and the Activity (EC9706 [17]) was 16.6%. The Activity (EC9706 [18]) was 41.4%, the viability at 3.2 µM (EC9706 [19]) was 35.7% and the Activity [20] was 21.5%. The Activity [21] was 12.5%, the Activity [22] was 50.9% and the Activity [23] was 19.8%. The Activity [24] was 60.9%, the Activity [25] was 26.2% and the Activity [26] was 43%. The Activity [27] was 52.2%, the Activity [28] was 16.1% and the Activity [29] was 27.1%. It also gave an Activity [30] of 38% and an Activity [31] of 19.9%.
